Structures are written as SMILES. The source made the active and inactive calls. The rule behind the calls is not given here.

The values that follow come from ChEMBL document CHEMBL3297648, “Diterpenoids from the Chinese liverwort Heteroscyphus tener and their antiproliferative effects” (J Nat Prod, 2014).

The test system of one experiment is PC-3. Kind of experiment: Induction of apoptosis in human PC3 cells assessed as late apoptotic cells at 20 uM after 4 hrs by Annexin V-FITC/propidium iodide staining based flow cytometry (reference value: 7.92%). The format is functional. The procedure, abridged:
(§1)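 Cells seeded in 6-well plates for 24 h, then given 20 μM for the stated times. Cells were trypsinized, PBS-washed, stained with annexin V-FITC/PI, and analysed immediately by flow cytometry. Means ± SD of three independent experiments; Student's t test against untreated control.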
(In general: In flow cytometry, cells or beads pass a laser one at a time.)

The nature of experiment [1]: Decrease in cyclin E protein expression in human DU145 cells by western blot analysis. Type of experiment: functional, cell-based. The following applies: DU-145, TDE = time-dependent effect. In short, it runs like this:
(§2)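 Western blot of cyclin D1, cyclin E, Cdk4 and p21 in PC3 and DU145 lysates. Lysis in RIPA buffer plus protease inhibitors, BCA quantification, 12% SDS-PAGE, nitrocellulose transfer, milk block, primaries overnight at 4 °C, secondary 1:2000 for 45 min, ECL read-out. GAPDH served as loading control.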
For orientation: A western blot detects proteins with antibodies after separation by electrophoresis.

Experiment [2] is described as follows: Decrease in Cdk4 protein expression in human PC3 cells after 2 to 48 hrs by western blot analysis. The following applies: PC-3. Type of experiment: functional, cell-based. The procedure, abridged:
as §2

Experiment [3] deals with DU-145. Kind of experiment: Induction of apoptosis in human DU145 cells assessed as necrotic cells at 20 uM after 24 hrs by Annexin V-FITC/propidium iodide staining based flow cytometry (reference value: 0.21%). Type of experiment: functional. In short, it runs like this: as §1
Experiment [4] is described as follows: Cell cycle arrest in human PC3 cells assessed as accumulation at S phase at 20 uM after 24 hrs by propidium iodide staining based flow cytometry (reference value: 22.07%). The following applies: PC-3. Type of experiment: functional.
Experiment [5] is described as follows: Cell cycle arrest in human PC3 cells assessed as accumulation at subG1 phase at 20 uM after 24 hrs by propidium iodide staining based flow cytometry (reference value: 0.13%). The format is functional. The following applies: PC-3.
Experiment [6] deals with DU-145. The experiment can be described thus: Induction of ROS generation in human DU145 cells at 20 uM measured up to 6 hrs by DCFH-DA staining based flow cytometry. The format is functional, cell-based. The procedure, abridged: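 Cells exposed to 20 μM for the indicated times, then loaded with 10 μM DCFH-DA for 30 min at 37 °C. Washed, resuspended in PBS and read at once by flow cytometry. ROS expressed as ratio relative to untreated control.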

Experiment [7] concerns DU-145. Kind of experiment: Induction of apoptosis in human DU145 cells assessed as early apoptotic cells at 20 uM after 8 hrs by Annexin V-FITC/propidium iodide staining based flow cytometry (reference value: 1.60%). Type of experiment: functional. In short, it runs like this: as §1
Experiment [8] in a line: Decrease in BRCA1 protein expression in human DU145 cells at 20 uM after 2 to 48 hrs by western blot analysis. The following applies: DU-145. Type of experiment: functional, cell-based. In short, it runs like this:
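Cells treated at 20 μM for various times, lysed in RIPA buffer with protease/phosphatase inhibitors, protein quantified by BCA. Equal protein run on 12% SDS-PAGE, transferred to nitrocellulose, blocked 1 h in 5% milk/TBST, primary antibodies overnight at 4 °C, secondary 1:2000 for 45 min, ECL detection on film. GAPDH used as loading control.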

In the case of `C=C[C@@](C)(O)CC[C@@H]1C(C)=CC[C@@H]2C(C)(C)CCC[C@@]12C`, the Activity with PC-3 came to 12.94%; in the experiment with DU-145 [3], 4.55%; in experiment [4] it was 4.24%; in experiment [5], 2.39%; in the experiment on DU-145 [7], 4.56%. For the same molecule, the inhibition entry in experiment [1] is “tde”. Moreover, the inhibition entry in experiment [2] is “Active”. For the same molecule, in the experiment with DU-145 [6], the outcome was Active. In addition, the inhibition result in [8] is “inactive”.
